Measured values from ChEMBL document CHEMBL5724801, “EUbOPEN Chemogenomics Library - Multiplex” (2024).
Where “and” joins values, the source holds several entries; their conditions need not be identical. Equal values may be shown once.

Tested on: U2OS
Experiment: Multiplex assay against U2OS
Type: toxicity, cell-based
Details: human, 12 h, 1 µM, compound concentration 1 uM
How it was run: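 Hoechst33342, BioTracker Green Microtubule Cytoskeleton Dye, MitoTracker Red and Annexin V Alexa Fluor 680 were added to live cells at seeding, and imaging on a CQ1 microscope at 37°C and 5% CO2 followed compound addition. Gating by CellPathfinder machine learning separated cells into Hoechst high-intensity objects or normal cells, then normal cells into healthy, pyknosed or fragmented nuclei, then pyknosed cells into mitotic or apoptotic. Per cents of healthy-nucleus cells are reported for the tubulin, mitochondrial-mass and membrane-permeability phenotypes.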

| SMILES | Population Apoptotic (%) | Population Healthy Nuclei (%) | Population Hoechst High Intensity Objects (%) | Population Membrane Permeable-Phenotype (%) | Population Mitochondria Different-Phenotype (%) | Population Mitotic Cells (%) | Population Normal (%) | Population Pyknosed Nuclei (%) | Population Tubulin-Different-Phenotype (%) | Total Cell Count |
| --- | --- | --- | --- | --- | --- | --- | --- | --- | --- | --- |
| Cc1ccc(F)cc1C(=O)Nc1ccc(C(=O)N2Cc3cccn3Cc3ccccc32)c(Cl)c1 [LIXIVAPTAN] | 69% and 84% | 55% and 82% | 3% | 9% and 14% | 9% and 10% | 30% and 15% | 96% | 11% and 8% | 7% and 11% | 230 and 150 |
| O=C1[C@H](Cc2ccc(O)cc2)N2C(=O)CCN(C(=O)NCc3ccccc3)[C@H]2CN1Cc1cccc2ccccc12 | 91% and 84% | 74% and 66% | 4% and 0% | 4% and 5% | 1% and 8% | 8% and 15% | 96% and 99% | 12% and 11% | 1% and 4% | 200 and 113 |

Same assay, conditions: human, 12 h, 1 µM, compound concentration 1 uM

| SMILES | Population Fragmented Nuclei (%) |
| --- | --- |
| O=C1[C@H](Cc2ccc(O)cc2)N2C(=O)CCN(C(=O)NCc3ccccc3)[C@H]2CN1Cc1cccc2ccccc12 | 13% and 21% |

Same assay, conditions: human, 12 h, 10 µM, compound concentration 10 uM

| SMILES | Population Apoptotic (%) | Population Fragmented Nuclei (%) | Population Healthy Nuclei (%) | Population Hoechst High Intensity Objects (%) | Population Membrane Permeable-Phenotype (%) | Population Mitochondria Different-Phenotype (%) | Population Mitotic Cells (%) | Population Normal (%) | Population Pyknosed Nuclei (%) | Population Tubulin-Different-Phenotype (%) |
| --- | --- | --- | --- | --- | --- | --- | --- | --- | --- | --- |
| Cc1ccc(F)cc1C(=O)Nc1ccc(C(=O)N2Cc3cccn3Cc3ccccc32)c(Cl)c1 [LIXIVAPTAN] | 59% and 47% | 34% and 13% | 49% and 69% | 5% | 79% and 63% | 42% and 55% | 40% and 52% | 94% | 16% | 85% and 77% |
| O=C1[C@H](Cc2ccc(O)cc2)N2C(=O)CCN(C(=O)NCc3ccccc3)[C@H]2CN1Cc1cccc2ccccc12 | 60% and 72% | 32% and 19% | 50% and 67% | 3% and 6% | 55% and 38% | 35% and 47% | 40% and 27% | 96% and 93% | 17% and 13% | 55% and 43% |

Same assay, conditions: human, 12 h, 10 µM, compound concentration 10 uM

| SMILES | Total Cell Count |
| --- | --- |
| Cc1ccc(F)cc1C(=O)Nc1ccc(C(=O)N2Cc3cccn3Cc3ccccc32)c(Cl)c1 [LIXIVAPTAN] | 203 and 119 |
| O=C1[C@H](Cc2ccc(O)cc2)N2C(=O)CCN(C(=O)NCc3ccccc3)[C@H]2CN1Cc1cccc2ccccc12 | 207 and 88 |

Same assay, conditions: human, 24 h, 1 µM, compound concentration 1 uM

| SMILES | Population Apoptotic (%) | Population Fragmented Nuclei (%) | Population Healthy Nuclei (%) | Population Hoechst High Intensity Objects (%) | Population Membrane Permeable-Phenotype (%) | Population Mitochondria Different-Phenotype (%) | Population Normal (%) | Population Pyknosed Nuclei (%) | Population Tubulin-Different-Phenotype (%) | Total Cell Count |
| --- | --- | --- | --- | --- | --- | --- | --- | --- | --- | --- |
| Cc1ccc(F)cc1C(=O)Nc1ccc(C(=O)N2Cc3cccn3Cc3ccccc32)c(Cl)c1 [LIXIVAPTAN] | 86% and 57% | 26% and 14% | 64% and 81% | 1% and 4% | 9% and 11% | 9% and 13% | 98% and 95% | 8% and 4% | 4% and 7% | 257 and 171 |
| O=C1[C@H](Cc2ccc(O)cc2)N2C(=O)CCN(C(=O)NCc3ccccc3)[C@H]2CN1Cc1cccc2ccccc12 | 80% and 88% | 13% and 14% | 73% and 71% | 2% and 1% | 4% and 7% | 1% and 5% | 97% and 98% | 13% and 14% | 2% and 4% | 242 and 127 |

Same assay, conditions: human, 24 h, 1 µM, compound concentration 1 uM

| SMILES | Population Mitotic Cells (%) |
| --- | --- |
| O=C1[C@H](Cc2ccc(O)cc2)N2C(=O)CCN(C(=O)NCc3ccccc3)[C@H]2CN1Cc1cccc2ccccc12 | 19% and 11% |

Same assay, conditions: human, 24 h, 10 µM, compound concentration 10 uM

| SMILES | Population Apoptotic (%) | Population Fragmented Nuclei (%) | Population Healthy Nuclei (%) | Population Hoechst High Intensity Objects (%) | Population Membrane Permeable-Phenotype (%) | Population Mitochondria Different-Phenotype (%) | Population Mitotic Cells (%) | Population Normal (%) | Population Pyknosed Nuclei (%) | Population Tubulin-Different-Phenotype (%) |
| --- | --- | --- | --- | --- | --- | --- | --- | --- | --- | --- |
| Cc1ccc(F)cc1C(=O)Nc1ccc(C(=O)N2Cc3cccn3Cc3ccccc32)c(Cl)c1 [LIXIVAPTAN] | 59% and 66% | 30% and 14% | 50% and 67% | 4% | 65% and 54% | 63% and 67% | 40% and 33% | 95% | 18% | 75% and 66% |
| O=C1[C@H](Cc2ccc(O)cc2)N2C(=O)CCN(C(=O)NCc3ccccc3)[C@H]2CN1Cc1cccc2ccccc12 | 65% and 85% | 34% and 29% | 42% and 54% | 3% and 5% | 25% and 36% | 23% and 38% | 34% and 14% | 96% and 94% | 22% and 16% | 25% and 42% |

Same assay, conditions: human, 24 h, 10 µM, compound concentration 10 uM

| SMILES | Total Cell Count |
| --- | --- |
| Cc1ccc(F)cc1C(=O)Nc1ccc(C(=O)N2Cc3cccn3Cc3ccccc32)c(Cl)c1 [LIXIVAPTAN] | 207 and 119 |
| O=C1[C@H](Cc2ccc(O)cc2)N2C(=O)CCN(C(=O)NCc3ccccc3)[C@H]2CN1Cc1cccc2ccccc12 | 214 and 91 |

Same assay, conditions: human, 48 h, 1 µM, compound concentration 1 uM

| SMILES | Population Apoptotic (%) | Population Fragmented Nuclei (%) | Population Healthy Nuclei (%) | Population Hoechst High Intensity Objects (%) | Population Membrane Permeable-Phenotype (%) | Population Mitochondria Different-Phenotype (%) | Population Mitotic Cells (%) | Population Normal (%) | Population Pyknosed Nuclei (%) | Population Tubulin-Different-Phenotype (%) |
| --- | --- | --- | --- | --- | --- | --- | --- | --- | --- | --- |
| Cc1ccc(F)cc1C(=O)Nc1ccc(C(=O)N2Cc3cccn3Cc3ccccc32)c(Cl)c1 [LIXIVAPTAN] | 87% and 95% | 24% and 10% | 64% and 79% | 1% and 3% | 9% and 13% | 6% and 11% | 12% and 5% | 98% and 96% | 11% and 10% | 5% |
| O=C1[C@H](Cc2ccc(O)cc2)N2C(=O)CCN(C(=O)NCc3ccccc3)[C@H]2CN1Cc1cccc2ccccc12 | 81% and 95% | 15% and 16% | 73% and 67% | 3% and 5% | 2% and 3% | 2% and 0% | – | 96% and 94% | 11% and 15% | 3% and 5% |

Same assay, conditions: human, 48 h, 1 µM, compound concentration 1 uM

| SMILES | Total Cell Count |
| --- | --- |
| Cc1ccc(F)cc1C(=O)Nc1ccc(C(=O)N2Cc3cccn3Cc3ccccc32)c(Cl)c1 [LIXIVAPTAN] | 378 and 206 |
| O=C1[C@H](Cc2ccc(O)cc2)N2C(=O)CCN(C(=O)NCc3ccccc3)[C@H]2CN1Cc1cccc2ccccc12 | 326 and 168 |

Same assay, conditions: human, 48 h, 10 µM, compound concentration 10 uM

| SMILES | Population Apoptotic (%) | Population Fragmented Nuclei (%) | Population Healthy Nuclei (%) | Population Hoechst High Intensity Objects (%) | Population Membrane Permeable-Phenotype (%) | Population Mitochondria Different-Phenotype (%) | Population Normal (%) | Population Pyknosed Nuclei (%) | Population Tubulin-Different-Phenotype (%) | Total Cell Count |
| --- | --- | --- | --- | --- | --- | --- | --- | --- | --- | --- |
| Cc1ccc(F)cc1C(=O)Nc1ccc(C(=O)N2Cc3cccn3Cc3ccccc32)c(Cl)c1 [LIXIVAPTAN] | 75% and 92% | 32% and 18% | 37% and 58% | 5% and 12% | 49% and 60% | 40% and 52% | 94% and 87% | 29% and 23% | 44% and 57% | 232 and 137 |
| O=C1[C@H](Cc2ccc(O)cc2)N2C(=O)CCN(C(=O)NCc3ccccc3)[C@H]2CN1Cc1cccc2ccccc12 | 82% and 81% | 37% and 33% | 43% and 46% | 5% and 4% | 28% and 22% | 16% and 20% | 94% and 95% | 19% and 20% | 19% and 18% | 252 and 111 |

Same assay, conditions: human, 48 h, 10 µM, compound concentration 10 uM

| SMILES | Population Mitotic Cells (%) |
| --- | --- |
| O=C1[C@H](Cc2ccc(O)cc2)N2C(=O)CCN(C(=O)NCc3ccccc3)[C@H]2CN1Cc1cccc2ccccc12 | 17% and 18% |
